Results from ChEMBL document CHEMBL1138555, “N-acylated and N,N'-diacylated imidazolidine-2-thione derivatives and N,N'-diacylated tetrahydropyrimidine-2(1H)-thione analogues: synthesis and antiproliferative activity” (Eur J Med Chem, 2009).
Calls of active or inactive are those of the source. No cut-off for these calls is given here.

Test system: Human immunodeficiency virus 1
Assay: Antiviral activity against HIV1 in human MT4 cells assessed as prevention of virus-induced cytopathogenicity
Type: functional, organism-based
How it was run: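 MT-4 cells, 1 × 10⁴ per well, with serial compound dilutions from a 100 mM DMSO stock. Infected with HIV-1 at 100 CCID50. Four-day incubation at 37 °C, then viable cells measured by MTT. Read-out is inhibition of virus-induced cytopathogenicity, assessed at non-cytotoxic concentrations.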

| Structure (SMILES) | Activity |
| --- | --- |
| CC(C)(C)C(=O)/C(C#N)=C/N1CCNC1=S | inactive |
| CCOC(=O)/C(=C/N1CCNC1=S)C(=O)c1ccccc1 | inactive |
| N#C/C(=C\N1CCNC1=S)C(=O)Nc1ccc(Cl)cc1 | inactive |
